Converted amounts (≈) assume the structure as drawn. The source made the active and inactive calls. The calls are words filed in the database; no cut-off is given here.
Columns and labels:
[1] = biological target: Cyclin-dependent kinase 2/cyclin A (Homo sapiens, UniProt P24941); assay: Inhibition of CDK2/cyclin A; assay type: protein-complex assay
[2] = Inhibition of CK2
[3] = biological target: Serine/threonine-protein kinase PLK2 (Homo sapiens, UniProt Q9NYY3); assay: Inhibition of PLK2
[4] = AUC (0 to infinity) in Nu/Nu Balb Harlan mouse at 10 mg/kg, iv; assay type: ADME, organism-based; design: time infinity, dose 10 mg/kg, route intravenous; details: plasma
How it was run: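 Male Balb Nu/Nu mice (Harlan) received a single 10 mg/kg intravenous dose, n = 3 animals per study. Vehicle was either trifluoroacetate salt in dextrose or free base in 50% PEG 400/glucosate, depending on compound. Parameters were reported as mean ± standard deviation.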

[5] = biological target: MAP kinase-activated protein kinase 2 (Homo sapiens, UniProt P49137); assay: Inhibition of MAP-KAPK2
Chain of MAP kinase-activated protein kinase 2 (P49137 whole entry): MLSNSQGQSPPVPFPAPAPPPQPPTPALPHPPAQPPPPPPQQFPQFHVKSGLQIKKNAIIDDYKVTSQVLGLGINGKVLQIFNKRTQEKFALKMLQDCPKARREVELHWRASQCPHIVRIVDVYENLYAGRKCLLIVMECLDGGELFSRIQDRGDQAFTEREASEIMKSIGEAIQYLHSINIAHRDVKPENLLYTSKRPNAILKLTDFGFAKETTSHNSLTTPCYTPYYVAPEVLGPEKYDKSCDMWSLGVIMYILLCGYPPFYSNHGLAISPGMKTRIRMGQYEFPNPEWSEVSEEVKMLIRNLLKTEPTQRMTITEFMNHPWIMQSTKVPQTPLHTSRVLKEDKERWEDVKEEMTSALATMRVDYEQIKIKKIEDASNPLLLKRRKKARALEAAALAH

[6] = biological target: Serine/threonine-protein kinase Chk1 (Homo sapiens, UniProt O14757); assay: Inhibition of CHK1
[7] = biological target: Cell division cycle 7-related protein kinase (Homo sapiens, UniProt O00311); assay: Inhibition of CDC7
[8] = biological target: Proto-oncogene tyrosine-protein kinase receptor Ret (Homo sapiens, UniProt P07949); assay: Inhibition of RET
[9] = Antiproliferative activity against human SUP-M2 cells; assay type: functional, cell-based
MOLT-4 = assay: Antiproliferative activity against human MOLT4 cells; assay type: functional, cell-based
[10] = biological target: Fibroblast growth factor receptor 1 (Homo sapiens, UniProt P11362); assay: Inhibition of FGFR1
Chain of Fibroblast growth factor receptor 1 (P11362 whole entry): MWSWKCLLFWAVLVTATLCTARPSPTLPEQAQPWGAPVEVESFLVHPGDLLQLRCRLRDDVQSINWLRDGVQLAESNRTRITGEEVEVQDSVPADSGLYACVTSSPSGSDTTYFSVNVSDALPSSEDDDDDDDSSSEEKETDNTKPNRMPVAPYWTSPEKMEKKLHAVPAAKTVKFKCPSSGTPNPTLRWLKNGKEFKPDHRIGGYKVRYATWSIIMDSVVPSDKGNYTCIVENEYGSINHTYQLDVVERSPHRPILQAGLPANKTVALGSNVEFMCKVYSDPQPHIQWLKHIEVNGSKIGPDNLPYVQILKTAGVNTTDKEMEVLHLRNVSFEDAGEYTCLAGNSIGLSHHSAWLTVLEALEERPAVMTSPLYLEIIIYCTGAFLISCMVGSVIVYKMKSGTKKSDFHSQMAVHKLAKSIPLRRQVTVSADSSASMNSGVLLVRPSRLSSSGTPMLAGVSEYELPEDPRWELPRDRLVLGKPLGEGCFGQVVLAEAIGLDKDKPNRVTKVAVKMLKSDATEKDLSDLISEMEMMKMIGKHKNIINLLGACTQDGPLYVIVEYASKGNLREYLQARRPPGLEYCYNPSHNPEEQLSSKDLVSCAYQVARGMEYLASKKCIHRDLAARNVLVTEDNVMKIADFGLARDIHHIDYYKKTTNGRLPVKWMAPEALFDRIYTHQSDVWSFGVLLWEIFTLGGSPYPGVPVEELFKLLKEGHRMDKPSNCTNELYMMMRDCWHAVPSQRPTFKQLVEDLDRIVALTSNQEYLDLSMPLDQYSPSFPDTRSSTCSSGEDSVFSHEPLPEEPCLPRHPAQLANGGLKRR

A2780 [11] = assay: Induction of apoptosis in human A2780 cells assessed as caspase3 activation at 5 uM after 24 hrs by Western blotting analysis; assay type: functional, cell-based
How it was run: (§1)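 A2780 cells were treated for 24 h at 0.05, 0.5 and 5 µM, with nocodazole as positive control. Lysates were immunoblotted for pSer10 histone H3, pThr199 nucleophosmin, cyclin B1, cyclin A, PARP cleavage and caspase 3 activation.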

A2780 [12] = assay: Cell cycle arrest in human A2780 cells assessed as induction of phospho Thr199 nucleophosmin level after 24 hrs by Western blotting analysis; assay type: functional, cell-based; how it was run: as §1
[13] = biological target: Insulin-like growth factor 1 receptor (Homo sapiens, UniProt P08069); assay: Inhibition of IGFR1
[14] = biological target: Receptor-type tyrosine-protein kinase FLT3 (Homo sapiens, UniProt P36888); assay: Inhibition of FLT3
Chain of Receptor-type tyrosine-protein kinase FLT3 (P36888 whole entry): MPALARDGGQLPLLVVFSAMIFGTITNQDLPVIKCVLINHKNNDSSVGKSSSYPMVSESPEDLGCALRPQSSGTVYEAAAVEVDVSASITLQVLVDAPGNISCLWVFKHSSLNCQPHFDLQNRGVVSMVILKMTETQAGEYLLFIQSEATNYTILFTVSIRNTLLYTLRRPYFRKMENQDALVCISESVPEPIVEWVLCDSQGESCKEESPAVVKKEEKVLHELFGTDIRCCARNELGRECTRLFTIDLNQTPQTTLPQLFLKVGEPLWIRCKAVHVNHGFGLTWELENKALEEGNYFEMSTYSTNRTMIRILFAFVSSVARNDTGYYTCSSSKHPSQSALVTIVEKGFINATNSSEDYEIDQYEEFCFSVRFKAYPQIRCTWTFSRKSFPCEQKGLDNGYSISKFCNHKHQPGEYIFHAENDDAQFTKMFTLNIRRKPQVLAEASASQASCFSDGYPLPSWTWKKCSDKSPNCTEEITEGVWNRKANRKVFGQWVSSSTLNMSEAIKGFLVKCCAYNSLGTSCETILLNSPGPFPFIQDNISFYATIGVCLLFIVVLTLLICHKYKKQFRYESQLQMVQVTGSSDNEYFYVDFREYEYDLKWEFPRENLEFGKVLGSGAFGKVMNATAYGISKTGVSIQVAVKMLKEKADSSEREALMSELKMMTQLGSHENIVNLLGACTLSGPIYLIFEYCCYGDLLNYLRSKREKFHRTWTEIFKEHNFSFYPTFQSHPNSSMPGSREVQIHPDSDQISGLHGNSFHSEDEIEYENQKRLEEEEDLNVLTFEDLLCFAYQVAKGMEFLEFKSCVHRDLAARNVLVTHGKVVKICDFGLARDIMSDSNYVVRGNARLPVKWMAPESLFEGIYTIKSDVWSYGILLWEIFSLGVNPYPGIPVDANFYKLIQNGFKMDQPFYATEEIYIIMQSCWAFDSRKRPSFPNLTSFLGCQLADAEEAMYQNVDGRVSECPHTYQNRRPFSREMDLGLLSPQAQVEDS

[15] = Volume of distribution at steady state in Nu/Nu Balb Harlan mouse at 10 mg/kg, iv; assay type: ADME, organism-based; design: dose 10 mg/kg, route intravenous; details: in vivo, read-out: Vdss
A2780 [16] = assay: Antiproliferative activity against human A2780 cells; assay type: functional, cell-based
Aurora kinase B = Aurora kinase B (Homo sapiens, UniProt Q96GD4); assay: Inhibition of Aurora-B
Chain of Aurora kinase B (Q96GD4 whole entry): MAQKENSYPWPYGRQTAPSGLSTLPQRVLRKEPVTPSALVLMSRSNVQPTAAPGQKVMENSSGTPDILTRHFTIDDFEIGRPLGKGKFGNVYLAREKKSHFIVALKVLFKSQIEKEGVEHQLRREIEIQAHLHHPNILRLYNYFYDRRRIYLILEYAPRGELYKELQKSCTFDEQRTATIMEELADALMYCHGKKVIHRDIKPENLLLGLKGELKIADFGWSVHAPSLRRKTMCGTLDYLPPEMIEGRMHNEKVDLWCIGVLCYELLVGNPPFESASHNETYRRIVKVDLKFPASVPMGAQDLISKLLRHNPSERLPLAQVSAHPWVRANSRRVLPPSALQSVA

[17] = biological target: Glycogen synthase kinase-3 beta (Homo sapiens, UniProt P49841); assay: Inhibition of GSK3-beta
Chain of Glycogen synthase kinase-3 beta (P49841 whole entry): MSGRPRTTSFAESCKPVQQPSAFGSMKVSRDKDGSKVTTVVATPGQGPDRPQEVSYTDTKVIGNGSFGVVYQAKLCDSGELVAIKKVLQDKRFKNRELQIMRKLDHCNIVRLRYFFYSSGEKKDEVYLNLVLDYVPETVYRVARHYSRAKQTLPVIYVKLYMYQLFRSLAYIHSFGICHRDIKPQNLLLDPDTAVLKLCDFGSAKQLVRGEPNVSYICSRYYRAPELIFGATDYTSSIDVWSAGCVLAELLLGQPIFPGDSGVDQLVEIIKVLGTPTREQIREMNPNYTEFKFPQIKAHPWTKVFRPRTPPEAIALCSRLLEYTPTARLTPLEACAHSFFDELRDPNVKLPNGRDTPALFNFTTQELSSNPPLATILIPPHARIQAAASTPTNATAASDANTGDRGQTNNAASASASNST

[18] = biological target: Mast/stem cell growth factor receptor Kit (Homo sapiens, UniProt P10721); assay: Inhibition of KIT
LNCaP = assay: Antiproliferative activity against human LNCAP cells; assay type: functional, cell-based
[19] = biological target: Vascular endothelial growth factor receptor 3 (Homo sapiens, UniProt P35916); assay: Inhibition of VEGFR3
[20] = Tmax in Nu/Nu Balb Harlan mouse at 10 mg/kg, po; assay type: ADME, organism-based; design: dose 10 mg/kg, route oral; details: in vivo
A2780 [21] = assay: Induction of apoptosis in human A2780 cells assessed as PARP cleavage at 5 uM after 24 hrs by Western blotting analysis; assay type: functional, cell-based; how it was run: as §1
[22] = biological target: Tyrosine-protein kinase ABL1 (Homo sapiens, UniProt P00519); assay: Inhibition of c-ABL
Chain of Tyrosine-protein kinase ABL1 (P00519 whole entry): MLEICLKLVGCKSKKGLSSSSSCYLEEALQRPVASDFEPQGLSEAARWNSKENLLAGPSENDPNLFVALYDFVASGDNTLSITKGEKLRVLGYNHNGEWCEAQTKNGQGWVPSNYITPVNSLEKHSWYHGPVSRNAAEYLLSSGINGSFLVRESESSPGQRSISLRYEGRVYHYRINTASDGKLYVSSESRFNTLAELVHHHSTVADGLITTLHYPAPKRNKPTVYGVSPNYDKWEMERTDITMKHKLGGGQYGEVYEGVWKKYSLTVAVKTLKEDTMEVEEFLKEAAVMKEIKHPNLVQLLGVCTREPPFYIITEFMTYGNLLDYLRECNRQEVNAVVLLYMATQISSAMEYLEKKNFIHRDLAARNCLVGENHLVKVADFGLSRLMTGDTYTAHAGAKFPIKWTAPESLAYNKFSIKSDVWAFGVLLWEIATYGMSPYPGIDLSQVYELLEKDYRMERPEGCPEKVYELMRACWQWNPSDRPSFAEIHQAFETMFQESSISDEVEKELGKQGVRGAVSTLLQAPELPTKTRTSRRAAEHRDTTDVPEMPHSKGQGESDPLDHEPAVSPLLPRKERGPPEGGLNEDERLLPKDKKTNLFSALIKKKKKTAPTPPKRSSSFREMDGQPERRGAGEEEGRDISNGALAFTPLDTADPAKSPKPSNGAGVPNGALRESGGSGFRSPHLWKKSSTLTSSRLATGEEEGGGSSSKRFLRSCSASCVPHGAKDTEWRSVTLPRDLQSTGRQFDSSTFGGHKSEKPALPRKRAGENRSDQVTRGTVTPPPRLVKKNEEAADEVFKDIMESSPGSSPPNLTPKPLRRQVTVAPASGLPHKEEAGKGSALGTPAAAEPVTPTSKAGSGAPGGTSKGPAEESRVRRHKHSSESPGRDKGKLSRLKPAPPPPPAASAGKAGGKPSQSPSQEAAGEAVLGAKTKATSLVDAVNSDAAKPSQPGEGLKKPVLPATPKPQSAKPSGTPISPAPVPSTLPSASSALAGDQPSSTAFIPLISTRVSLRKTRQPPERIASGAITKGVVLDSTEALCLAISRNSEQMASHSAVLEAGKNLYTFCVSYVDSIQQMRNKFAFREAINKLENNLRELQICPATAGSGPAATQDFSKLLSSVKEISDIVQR

[23] = biological target: Epidermal growth factor receptor (Homo sapiens, UniProt P04626+P00533+Q15303+P21860); assay: Inhibition of EGFR1; assay type: protein assay
[24] = AUC (0 to infinity) in Nu/Nu Balb Harlan mouse at 10 mg/kg, po; assay type: ADME, organism-based; design: time infinity, dose 10 mg/kg, route oral; details: plasma
[25] = Inhibition of PDGFR
[26] = biological target: RAC-alpha serine/threonine-protein kinase (Homo sapiens, UniProt P31749); assay: Inhibition of AKT1
Chain of RAC-alpha serine/threonine-protein kinase (P31749 whole entry): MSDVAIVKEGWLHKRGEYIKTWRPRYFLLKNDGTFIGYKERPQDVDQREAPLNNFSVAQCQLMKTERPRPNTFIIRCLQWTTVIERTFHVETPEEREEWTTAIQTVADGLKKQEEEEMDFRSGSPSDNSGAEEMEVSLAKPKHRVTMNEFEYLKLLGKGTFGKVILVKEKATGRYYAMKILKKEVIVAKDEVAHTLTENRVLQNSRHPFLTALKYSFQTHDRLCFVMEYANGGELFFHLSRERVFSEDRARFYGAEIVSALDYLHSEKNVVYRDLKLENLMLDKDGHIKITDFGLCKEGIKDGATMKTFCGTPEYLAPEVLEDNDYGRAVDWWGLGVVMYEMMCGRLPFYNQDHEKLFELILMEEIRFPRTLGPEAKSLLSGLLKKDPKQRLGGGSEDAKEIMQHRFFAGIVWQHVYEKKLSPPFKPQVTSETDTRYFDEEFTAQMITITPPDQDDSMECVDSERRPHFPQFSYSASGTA

[27] = biological target: Tyrosine-protein kinase Lck (Homo sapiens, UniProt P06239); assay: Inhibition of LCK
[28] = biological target: Cyclin-dependent kinase 4/cyclin D1 (Homo sapiens, UniProt P11802); assay: Inhibition of CDK4/cyclin D1; assay type: protein-complex assay
[29] = biological target: Mitogen-activated protein kinase 14 (Homo sapiens, UniProt Q16539); assay: Inhibition of P38alpha
[30] = Solubility of the compound at pH 7; assay type: physicochemical; details: buffer
[31] = biological target: Cyclin-dependent kinase 2/cyclin E1 (Homo sapiens, UniProt P24941); assay: Inhibition of CDK2/cyclin E; assay type: protein-complex assay
[32] = biological target: Inhibitor of nuclear factor kappa-B kinase subunit beta (Homo sapiens, UniProt O14920); assay: Inhibition of IKK2
A2780 [33] = assay: Cell cycle arrest in human A2780 cells assessed as reduction of phospho Ser46 TCTP level at 0.05 to 5 uM after 1 hr by Western blotting analysis; assay type: functional, cell-based
How it was run: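 A2780 cells got 1 h exposure at 0.05, 0.5 and 5 µM, with nocodazole-treated cells as comparator. Western blot was used to probe the PLK1 substrate marker pSer46 TCTP and the mitotic marker pSer10 histone H3.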

[34] = biological target: High affinity nerve growth factor receptor (Homo sapiens, UniProt P04629); assay: Inhibition of TRKA
[35] = Terminal half life in Nu/Nu Balb Harlan mouse at 10 mg/kg, po; assay type: ADME, organism-based; design: dose 10 mg/kg, route oral; details: in vivo, read-out: beta t1/2 (converted)
[36] = biological target: Serine/threonine-protein kinase 26 (Homo sapiens, UniProt Q9P289); assay: Inhibition of MST4
Chain of Serine/threonine-protein kinase 26 (Q9P289 whole entry): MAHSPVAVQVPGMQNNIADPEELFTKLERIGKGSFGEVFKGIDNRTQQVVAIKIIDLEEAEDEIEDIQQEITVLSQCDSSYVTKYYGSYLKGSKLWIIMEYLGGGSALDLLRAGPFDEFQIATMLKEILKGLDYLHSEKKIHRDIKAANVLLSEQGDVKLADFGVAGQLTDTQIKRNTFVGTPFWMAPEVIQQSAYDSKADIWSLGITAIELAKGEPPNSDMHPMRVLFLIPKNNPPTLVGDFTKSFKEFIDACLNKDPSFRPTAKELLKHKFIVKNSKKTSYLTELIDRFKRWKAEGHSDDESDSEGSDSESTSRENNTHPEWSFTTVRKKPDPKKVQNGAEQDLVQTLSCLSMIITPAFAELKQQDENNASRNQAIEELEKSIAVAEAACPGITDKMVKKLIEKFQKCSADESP

[37] = biological target: Vascular endothelial growth factor receptor 2 (Homo sapiens, UniProt P35968); assay: Inhibition of VEGFR2
Aurora kinase A = biological target: T1, Aurora kinase A (Homo sapiens, UniProt O14965); assay: Inhibition of Aurora-A
T1 sequence (O14965 whole entry): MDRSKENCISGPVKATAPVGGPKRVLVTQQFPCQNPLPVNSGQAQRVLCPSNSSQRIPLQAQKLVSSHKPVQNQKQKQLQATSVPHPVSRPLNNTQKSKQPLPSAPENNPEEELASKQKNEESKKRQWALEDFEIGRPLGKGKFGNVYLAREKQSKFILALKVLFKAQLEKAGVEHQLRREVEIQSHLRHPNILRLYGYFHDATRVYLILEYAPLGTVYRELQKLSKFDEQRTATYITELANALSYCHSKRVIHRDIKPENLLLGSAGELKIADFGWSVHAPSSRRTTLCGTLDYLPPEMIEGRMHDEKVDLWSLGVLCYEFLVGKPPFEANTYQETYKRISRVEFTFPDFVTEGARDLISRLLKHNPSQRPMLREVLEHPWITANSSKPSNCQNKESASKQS

[38] = Apparent permeability of the compound by PAMPA; assay type: ADME
[39] = Inhibition of NIM
HCT-116 = assay: Antiproliferative activity against human HCT116 cells; assay type: functional, cell-based
K562 = assay: Antiproliferative activity against human K562 cells; assay type: functional, cell-based
[40] = biological target: Hepatocyte growth factor receptor (Homo sapiens, UniProt P08581); assay: Inhibition of MET

CN1CCN(c2ccc(OC(F)(F)F)c(Nc3nccc(-c4cc5c(n4C)CCNC5=O)n3)c2)CC1
IC50 [1]: > 10 µM
IC50 [2]: 0.42 µM
IC50 [3]: > 10 µM
AUC(0-inf) [4]: 5.78 µM·h
IC50 [5]: > 10 µM
IC50 [6]: > 10 µM
IC50 [7]: > 10 µM
IC50 [8]: > 10 µM
IC50 [9]: 0.053 µM
IC50 (MOLT-4): 0.017 µM
IC50 [10]: > 10 µM
Activity (A2780 [11]): Active
Activity (A2780 [12]): Dose-dependent effect
IC50 [13]: > 10 µM
IC50 [14]: 0.659 µM
Vd [15]: 2.49 L/kg
IC50 (A2780 [16]): 0.037 µM
IC50 (Aurora kinase B): > 10 µM
IC50 [17]: > 10 µM
IC50 [18]: > 10 µM
IC50 (LNCaP): 0.026 µM
IC50 [19]: > 10 µM
Tmax [20]: 1.5 h
Activity (A2780 [21]): Active
IC50 [22]: > 10 µM
IC50 [23]: > 10 µM
AUC(0-inf) [24]: 2.38 µM·h
IC50 [25]: > 10 µM
IC50 [26]: > 10 µM
IC50 [27]: > 10 µM
IC50 [28]: > 10 µM
IC50 [29]: > 10 µM
solubility [30]: 163 µM (≈ 81.7 µg/mL)
IC50 [31]: > 10 µM
IC50 [32]: > 10 µM
Activity (A2780 [33]): Active
IC50 [34]: > 10 µM
half-life [35]: 1.4 h
IC50 [36]: > 10 µM
IC50 [37]: > 10 µM
IC50 (Aurora kinase A): > 10 µM
Papp [38]: 5.79 ×10⁻⁶ cm/s
IC50 [39]: > 10 µM
IC50 (HCT-116): 0.032 µM
IC50 (K562): 0.06 µM
IC50 [40]: > 10 µM
